Screens deposited in PubChem BioAssay by Sanford-Burnham Center for Chemical Genomics.
SKN-1 block – suppressors of acrylamide-induced Pgst-4::GFP reporter in worms, primary screen, SKN-1 inhibitor project, whole organism, uHTS, GFP/RFP fluorescence ratio, strain VP596; 360,000 compounds, 0.49% hits; inhibition, % at 21.8 µM; C. elegans VP596 Pgst-4::GFP/RFP ratio, 24 h;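 active means interference check ratio from 0.5 to 1.5 plus GFP to RFP signal ratio inhibition reaching or exceeding a fixed threshold, cut at about 30% in these data, passing the limit was not always enough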
MT1-MMP act inh – blockers of MT1-MMP proenzyme processing, primary screen, HT1080 RFP-PRO-GFP cells, GFP/RFP fluorescence; Matrix metalloproteinase-14 (Homo sapiens), P50281; GFP/RFP ratio fluorescence, overnight; percent of plate control window, DMSO zero; GFP/RFP ratio change, % at 20 µM; 360,000 compounds, 0.061% hits; AID 651647, 2012;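 active means GFP/RFP ratio change of at least 30% with cell ATP level not reduced by more than half and red fluorescence within 50% of control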
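Read-out: GFP/RFP fluorescence ratio; Test system: RFP-PRO-GFP reporter HT1080 cells; Compound dosing: single-point 20 µM compound, 1% DMSO; Times: overnight compound exposure at 37 °C.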
ATG4B inh – ATG4B protease inhibitors, primary screen, biochemical, fluorescence, uHTS; ATG4B cleavage of LC3-PLA2, NBD-HPC fluorescence, 1 h; inhibition, % at 8.33 µM; Cysteine protease ATG4B (Homo sapiens), Q9Y4P1; AID 504462, 2011; 340,000 compounds, 0.51% hits; in the data active means inhibition above about 40%
Target sequence (Q9Y4P1 whole entry, looked up): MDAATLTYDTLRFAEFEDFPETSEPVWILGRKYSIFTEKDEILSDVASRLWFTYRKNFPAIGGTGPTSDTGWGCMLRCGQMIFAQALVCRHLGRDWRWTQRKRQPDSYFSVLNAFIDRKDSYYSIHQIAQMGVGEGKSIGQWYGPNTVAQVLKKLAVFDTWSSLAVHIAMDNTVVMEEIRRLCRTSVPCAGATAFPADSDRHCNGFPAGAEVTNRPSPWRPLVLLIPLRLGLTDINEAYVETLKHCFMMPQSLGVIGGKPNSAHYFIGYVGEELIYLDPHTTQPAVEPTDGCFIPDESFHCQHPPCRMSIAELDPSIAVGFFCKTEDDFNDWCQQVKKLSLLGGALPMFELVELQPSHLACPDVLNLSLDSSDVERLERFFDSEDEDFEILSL
MPTP inh – mitochondrial permeability transition pore inhibitors, primary screen, biochemical, isolated mouse mitochondria, absorbance. inhibition, % at 10 µM. AID 602449, 2012. 360,000 compounds, 1.4% hits. Ca2+ swelling absorbance, 30 min;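 active means inhibition of 50% or more, scaled per plate between neutral and stimulator controls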
Of the large screens only hits and unclear results are named; the others gave an inactive call. Compounds with a hit are over-represented: about 2.3% of the library has one in this group of screens.

Cc1ccc(C(O)P(=O)(OCc2ccccc2)c2ccc(N(C)C)cc2)cc1 (stereo not drawn)	none
COc1cccc(OCC(=O)NC2CCS(=O)(=O)C2)c1 (stereo not drawn)	none
COc1ccc(Cl)cc1NC(=O)c1ccccc1C	none
CN1/C(=C\C(=S)NC(=O)c2cccc(Br)c2)C(C)(C)c2ccccc21	none
O=C(Nc1ccc(Cl)cc1)Nc1ccc(Br)cn1	SKN-1 block 37
Cc1ccc(/C=C2/SC(=Nc3ccc(F)cc3)NC2=O)s1	SKN-1 block 40
CCCCCn1c(N)c(-c2nc3ccccc3o2)c2c([N+](=O)[O-])nn(CC)c(=O)c21	none
Clc1ccc(Cc2noc(-c3cccs3)n2)cc1	SKN-1 block 81.6
Fc1ccc(/C=C/c2nnc(-c3cccs3)o2)cc1	SKN-1 block 54
O=C(Nc1ccccc1)C1C2CCC3C(CCC21)C3(Cl)Cl (stereo not drawn)	none
COc1cc(C(=O)NNC(=O)CNC(=O)c2ccc(Br)o2)cc(OC)c1OC	none
COc1ncnc2sc(-c3ccccc3)cc12	none
CN1/C(=C\C(=O)COC(=O)Cn2nnc(-c3ccccc3)n2)C(C)(C)c2ccccc21	MT1-MMP act inh 39
COC(=O)Cc1nc(Nc2ccccc2)sc1C	none
CN1CCN(C2=C(NS(=O)(=O)c3cccs3)C(=O)c3ccccc3C2=O)CC1	none
Cc1cc(-c2nnn(CCCOC(C)(C)C)c2C)ccc1-c1cn(CCCOC(C)(C)C)nn1	SKN-1 block 37 (no result: ATG4B inh)
C=CCN1C(c2cccc(C(F)(F)F)c2)=CS/C1=C(\C#N)c1nnc(N2CCOCC2)n1-c1ccccc1	none (no result: ATG4B inh)
C(#Cc1ccc2c(c1)COc1c3ccccc3nn1-2)c1ccccc1	SKN-1 block 37
COCc1cc(C)nc(SCC(=O)Nc2ccc(C)c(C)c2)c1C#N	SKN-1 block 45.3
CCCOc1ccc(C(=O)Nc2ccc(Cl)cn2)cc1	SKN-1 block 41
COc1cc([N+](=O)[O-])ccc1NC(=O)Nc1ccc2c(c1)OCCO2	none
O=S(=O)(NCCN1CCOCC1)c1cccs1	none
O=C(CSc1nc(-c2ccco2)cc(C(F)(F)F)n1)NC1CCCCCCC1	SKN-1 block 36.7
O=[N+]([O-])c1cccc2ccc(/C=C/c3ccc(F)cc3)nc12	SKN-1 block 36
CCOc1ccc(N(CC(=O)NC2CCCCC2)C(=O)CNC(=O)c2cccs2)cc1	none
CCOC(=O)N1CCN(C(=O)CNC(=O)c2ccc(Br)cc2)CC1	none
NC(=O)C1CCCN(C(=O)NC2CCCCC2)C1 (stereo not drawn)	SKN-1 block 40
O=C(Nc1ccccc1)O/N=C/c1ccc(F)cc1	SKN-1 block 37
CCc1ccc(Nc2oc(C)cc(=O)c2C(C)=O)cc1	SKN-1 block 69.2
O=C(c1cc(COc2ccc(F)cc2Cl)on1)N1CC2C[C@@H]3CC1C[C@H](C2)C3	SKN-1 block 35
O=C(Oc1ccc(OC(=O)c2ccco2)c(S(=O)(=O)c2ccc(Br)cc2)c1)c1ccco1	SKN-1 block 36
CCCCn1c(N)c(N(C)C(=O)c2ccc(Br)o2)c(=O)[nH]c1=O	none
Fc1ccc(-n2nnc(-c3cccnc3)n2)cc1	SKN-1 block 56
O=C(NC1CCCCCC1)C1CCN(S(=O)(=O)c2ccccc2)CC1	none
CC[C@]12C(=O)N(C)C[C@H]([C@@H]3C(=O)N(C)C(=O)[C@@H]31)N2C(=O)c1ccc(F)cc1	none
O=C1c2ccccc2C(=O)c2c(NCc3cccnc3)cccc21	SKN-1 block 42.8
c1ccc2c(c1)OCCc1c-2[nH]c2ccccc12	SKN-1 block 52
COc1cccc(-c2csc(NC3OC(=O)c4c3ccc(OC)c4OC)n2)c1 (stereo not drawn)	none
COC/C=C/C1=CC2=CC(=O)C(C)(OC(=O)C3CCCC3)C(=O)C2=CO1 (stereo not drawn)	SKN-1 block 36
CN(C(=O)C1Cc2c(-c3ccccc3Oc3ccccc3)ccnc2O1)c1ccccc1 (stereo not drawn)	SKN-1 block 35 (no result: ATG4B inh)
